{"source": "paper PMC2871064", "about": "(Cancer research, 2010)", "key": {"stage 4 melanoma": {"tested_on": "stage 4 melanoma", "details": "cited from earlier work"}, "A375 cells": {"tested_on": "A375 cells", "assay": "Binding of [^131I]MIP-1145 to amelanotic A375 cells", "assay_type": "cell-based, human", "in_short": "(§1)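 Cells per well: 50,000 for SK-MEL-3, 25,000 for A375, attached overnight. Time course: up to 6 h at 37 °C with 11.5 nM tracer (~9 × 10⁵ CPM/well) in D-MEM/0.5% BSA. Acid wash (50 mM glycine, 150 mM NaCl, pH 3.0, 4 °C, 5 min) strips the surface fraction for gamma counting; cells are scintillation-counted. Competition: 2 h, 3.6 nM tracer plus 1.6–1,600 nM unlabeled compound.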"}, "SK-MEL-3 cells": {"tested_on": "SK-MEL-3 cells", "assay": "Binding of [^131I]MIP-1145 to melanotic SK-MEL-3 cells", "assay_type": "cell-based, human", "in_short": "as §1"}, "[1]": {"details": "2 hours, 3.6 nM tracer, up to 1.6 uM cold compound"}}, "note": "Like-named read-outs stand apart in the source and are kept apart here.", "data": [{"compound": "CN(C)/N=N/c1[nH]cnc1C(N)=O", "note": "[Dacarbazine]", "values": [{"measurement": "Objective response rate", "setting": "stage 4 melanoma; stage 4 melanoma patients", "result": 16, "unit": "%"}]}, {"compound": "CCN(CC)CCNC(=O)c1cc(I)c(NC(=O)c2ccc(F)cc2)cc1OC", "note": "[MIP-1145, N-(2-diethylamino-ethyl)-4-(4-fluoro-benzamido)-5-iodo-2-methoxy-benzamide]", "values": [{"measurement": "Competition by non-radiolabeled MIP-1145 for [^131I]MIP-1145 binding", "setting": "A375 cells; [1]", "result": "very little competition"}, {"measurement": "Cell associated fraction of the total added", "setting": "A375 cells; after 6 hours, 11.5 nM", "result": "about 13%"}, {"measurement": "Competition by non-radiolabeled MIP-1145 for [^131I]MIP-1145 binding", "setting": "SK-MEL-3 cells; [1]", "result": "very little competition"}, {"measurement": "Cell associated fraction of the total added", "setting": "SK-MEL-3 cells; after 6 hours, 11.5 nM", "result": "approximately 43%"}]}, {"compound": "interferon alpha-2b", "values": [{"measurement": "Objective response rate", "setting": "stage 4 melanoma; stage 4 disease, high-dose", "result": 14, "unit": "%"}]}]}
